“And” between values parts separate entries of the source, which are not always exact repeats. Identical values can stand only once. Square brackets hold non-standard residues; d marks the D form. Peptide text beside a SMILES is read from it. * marks the point of attachment. NMeY = CN[C@@H](Cc1ccc(O)cc1)C(=O)O; Hydrocinnamoyl = O=C(CCc1ccccc1)*; Palmitoyl = CCCCCCCCCCCCCCCC(=O)*; NMeF = CN[C@@H](Cc1ccccc1)C(=O)O; Undecanoyl = CCCCCCCCCCC(=O)*; pGlu = O=C1CC[C@@H](C(=O)O)N1; Nicotinoyl = O=C(c1cccnc1)*; Ac6c = NC1(C(=O)O)CCCCC1; Cbz = O=C(OCc1ccccc1)*; NHPh = c1ccc(N*)cc1; NHOH = ON*

The assay is filed under the species Rattus norvegicus. Put plainly: Inhibition of rat recombinant Rab geranylgeranyltransferase at 100 uM in presence of canine Rab7 and rat REP1 NBD-FPP based continuous fluorimetric assay. A digest of the protocol:
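Continuous fluorometric assay in 96/384-well format: 3 μM Rab7, 3 μM REP1, 9 μM NBD-FPP and 400 nM RabGGTase, with or without inhibitor. […] IC50 was calculated from three independent measurements.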
What is called inhibition is the drop in the measured response relative to a control, in per cent. As for `CON(C)C(=O)[C@H](CCC(N)=O)NC(=O)[C@H](Cc1ccccc1)NC(=O)[C@@H](NC(=O)/C=C/c1ccccc1)[C@@H](C)O`, the inhibition turned out to be 80%. On to `CCCCCCCCCCC(=O)N[C@@H](Cc1c[nH]cn1)C(=O)N[C@@H](Cc1c[nH]cn1)C(=O)N[C@@H](CO)C(=O)NCCCCN`, for which the inhibition amounted to 75%.

In the case of `COC(=O)[C@H](CC(C)C)NC(=O)[C@H](CO)NC(=O)[C@H](Cc1ccccc1)NC(=O)c1ccc(-c2ccccc2)cc1`, the inhibition came out at 94%. As for `O=C(/C=C/c1ccc(F)cc1)N[C@@H](CO)C(=O)N[C@@H](Cc1ccccc1)C(=O)N[C@@H](CO)C(=O)NC1CCCCC1`, the inhibition came to 86%. `C[C@H](NC(=O)CCc1ccccc1)C(=O)N[C@@H](Cc1ccccc1)C(=O)N[C@@H](CCC(N)=O)C(=O)OCCCCO`: the inhibition worked out at 44%. Regarding `NCCCCNC(=O)[C@H](Cc1ccc(O)cc1)NC(=O)CNC(=O)[C@H](Cc1ccc(O)cc1)NC(=O)c1ccc(F)cc1`, the inhibition turned out to be 88%.

`C[C@@H](NC(=O)CCc1ccccc1)C(=O)N[C@@H](Cc1ccccc1)C(=O)N[C@@H](CCC(N)=O)C(=O)NC1CCCCC1`: the inhibition came out at 44%. The result for `CCCCCCCCCCCC(=O)N[C@@H](Cc1c[nH]cn1)C(=O)N[C@@H](Cc1c[nH]cn1)C(=O)N[C@@H](CO)C(=O)Nc1ccccc1N` reads 88%.

In the case of `O=C(CNC(=O)[C@H](Cc1c[nH]cn1)NC(=O)c1coc(-c2ccccc2)n1)N[C@@H](Cc1c[nH]c2ccccc12)C(=O)O`, the inhibition turned out to be 69%. `COC(=O)[C@H](Cc1ccccc1)NC(=O)[C@H](Cc1ccccc1)NC(=O)[C@H](CC(C)C)NC(=O)/C=C/c1ccccc1`: the inhibition is -2%. Turning to `CC(C)C[C@H](NC(=O)[C@H](COC(C)(C)C)NC(=O)[C@H](Cc1ccccc1)NC(=O)/C=C/c1ccc(F)cc1)C(=O)Nc1nccs1`, the inhibition was 112%. On to `CC[C@H](C)[C@H](NC(=O)c1ccc(-c2ccccc2)cc1)C(=O)N[C@@H](C(=O)N[C@@H](CCC(N)=O)C(=O)Nc1cccc(Br)n1)C(C)C`, for which the inhibition is 106%.

Consider `CC(=O)Nc1cc(C(=O)N2CCC[C@H]2C(=O)N[C@@H](C(=O)N[C@@H](CCC(=O)O)C(=O)Nc2ccc(F)c(Cl)c2)C(C)C)ccc1[N+](=O)[O-]`, for which the inhibition is 109%. The result for `CC(C)C[C@H](NC(=O)[C@H](CO)NC(=O)[C@H](Cc1ccccc1)NC(=O)CCc1ccccc1)C(N)=O` reads 100%. Turning to `O=C(/C=C/c1ccc(F)cc1)N[C@@H](CO)C(=O)N[C@@H](Cc1ccccc1)C(=O)N[C@@H](CO)C(=O)NCc1ccccc1`, the inhibition stood at 100%. On to `CC(C)C[C@H](NC(=O)[C@@H]1CCC(=O)N1)C(=O)N[C@@H](CCCCN)C(=O)NC1(C(=O)O)CCCCC1` ([pGlu]LK[Ac6c]-OH), for which the inhibition was 102% and 98%. `C[C@@H](O)[C@H](NC(=O)/C=C/c1ccccc1)C(=O)N[C@@H](Cc1ccccc1)C(=O)N[C@@H](CCC(N)=O)C(=O)OCCCl`: the inhibition amounted to 81%. With `CCCCCCCCCCCCCC(=O)OC[C@H](NC(=O)CNC(=O)[C@H](COC(=O)CCCCCCCCCCCCC)NC(=O)c1coc(-c2ccccc2)n1)C(=O)O`, the inhibition is 106%. With `NC(=O)CC[C@H](NC(=O)[C@H](Cc1ccccc1)NC(=O)[C@H](CO)NC(=O)CCc1ccccc1)C(N)=O` (Hydrocinnamoyl-Ser-Phe-Gln-NH2), the inhibition was determined as 106%. Next, `C[C@@H](O)[C@H](NC(=O)/C=C/c1ccccc1)C(=O)N[C@@H](Cc1ccccc1)C(=O)N[C@@H](CCC(N)=O)C(=O)Nc1cccc(Br)n1`: 83%; `CCCCCCCCCCC(=O)NC(Cc1ccc(O)cc1)C(=O)N[C@@H](Cc1c[nH]cn1)C(=O)N[C@@H](Cc1c[nH]cn1)C(=O)NCC(O)CO` (stereo not given in full): 89%; `CC[C@H](C)[C@H](NC(=O)c1ccc(-c2ccccc2)cc1)C(=O)N[C@@H](C(=O)N[C@@H](CCC(N)=O)C(=O)N1CCOCC1)C(C)C`: 92%. With `COC(=O)[C@H](Cc1ccccc1)NC(=O)CNC(=O)[C@@H]1CCCN1C(=O)/C=C/c1ccccc1`, the inhibition is 89%.

For the compound `CN(CCc1ccccn1)C(=O)[C@H](Cc1ccc(O)cc1)NC(=O)CCNC(=O)[C@H](Cc1c[nH]cn1)NC(=O)OCc1ccccc1`, the inhibition is 78%. `CCCCCCCCCCCOc1ccc(C(=O)N[C@@H](Cc2c[nH]cn2)C(=O)N[C@@H](Cc2c[nH]cn2)C(=O)N[C@@H](Cc2c[nH]cn2)C(=O)OC)cc1`: the inhibition is 87%.

`O=C(CCc1ccccc1)N[C@@H](CO)C(=O)N[C@@H](Cc1ccccc1)C(=O)N[C@@H](CO)C(=O)Nc1ccc(F)cc1F`: the inhibition came to 96%. With `NC(=O)CC[C@H](NC(=O)[C@H](Cc1ccccc1)NC(=O)CNC(=O)CCc1ccccc1)C(=O)O` (Hydrocinnamoyl-Gly-Phe-Gln-OH), the inhibition is 94%. In the case of `NC(=O)CC[C@H](NC(=O)[C@H](Cc1ccccc1)NC(=O)CNC(=O)CCc1ccccc1)C(=O)NC1CCCCC1`, the inhibition was 50%. As to `COC(=O)[C@H](CC(C)C)NC(=O)[C@H](COC(C)(C)C)NC(=O)[C@H](Cc1ccccc1)NC(=O)CCc1ccccc1`, the inhibition was found to be 81%. For `O=C(N[C@@H](Cc1c[nH]cn1)C(=O)N[C@@H](Cc1ccc(O)cc1)C(=O)N[C@@H](Cc1ccccc1)C(=O)O)OCc1ccccc1` (Cbz-His-Tyr-Phe-OH), the inhibition was 39%.

In the case of `CCCCCCCCCCC(=O)N[C@@H](Cc1c[nH]cn1)C(=O)N[C@@H](Cc1c[nH]cn1)C(=O)N[C@@H](CO)C(=O)NO` (Undecanoyl-His-His-Ser-{NHOH}), the inhibition came to 78%. Take `CCCCCCCCCCC(=O)N[C@@H](Cc1c[nH]cn1)C(=O)N[C@@H](Cc1ccccc1)C(=O)N[C@@H](Cc1ccc(O)cc1)C(=O)OC` (Undecanoyl-His-Phe-Tyr-OMe): the inhibition was 68%. As to `NC(=O)CC[C@H](NC(=O)[C@H](Cc1ccccc1)NC(=O)[C@H](CO)NC(=O)CCc1ccccc1)C(=O)Nc1ccccc1` (Hydrocinnamoyl-Ser-Phe-Gln-NHPh), the inhibition was found to be 90%. The result for `CCCCCCCCCCC(=O)N[C@@H](Cc1ccc(O)cc1)C(=O)N[C@@H](Cc1cnc[nH]1)C(=O)N[C@@H](Cc1ccc(O)cc1)C(=O)O` (Undecanoyl-Tyr-His-Tyr-OH) reads 90%; that for `CCCCCCCCCCC(=O)N[C@@H](Cc1c[nH]cn1)C(=O)N[C@@H](Cc1ccccc1)C(=O)N[C@@H](Cc1ccc(O)cc1)C(=O)NCCCn1ccnc1`, 101%; that for `CC[C@H](C)[C@H](NC(=O)[C@H](Cc1ccccc1)NC(=O)c1cccnc1)C(=O)N[C@@H](CCCNC(=N)N)C(N)=O` (Nicotinoyl-Phe-Ile-Arg-NH2), 79%. The result for `O=C(CCc1ccc(F)cc1)N[C@@H](Cc1ccc(O)cc1)C(=O)NCC(=O)N[C@@H](Cc1ccc(O)cc1)C(=O)NCc1ccccc1` reads 127%; that for `CN(C(=O)[C@H](Cc1cnc[nH]1)NC(=O)OCc1ccccc1)[C@@H](Cc1ccc(O)cc1)C(=O)N(C)[C@@H](Cc1ccccc1)C(=O)O` (Cbz-His-[NMeY]-[NMeF]-OH), 54%; that for `O=C(CCNC(=O)[C@H](Cc1c[nH]cn1)NC(=O)OCc1ccccc1)N[C@@H](Cc1ccc(O)cc1)C(=O)NCCCn1ccnc1`, 88%. Turning to `Cc1nc(C)c(C(=O)OC[C@H](NC(=O)[C@H](Cc2ccccc2)NC(=O)[C@H](CO)NC(=O)c2coc(-c3ccccc3)n2)C(=O)O)o1`, the inhibition came out at 84%.

Take `CC(C)(C)Oc1ccc(C[C@H](NC(=O)CNC(=O)[C@H](CCCCN)NC(=O)c2coc(-c3ccccc3)n2)C(=O)O)cc1`: the inhibition is 93%. Next, `O=C(N[C@H](Cc1cnc[nH]1)C(=O)N[C@@H](Cc1ccc(O)cc1)C(=O)N[C@@H](Cc1ccccc1)C(=O)O)OCc1ccc(OCc2ccccc2)cc1`: 47%; `CCCCCCCCCCCCCCCC(=O)N[C@@H](Cc1ccc(O)cc1)C(=O)N[C@@H](Cc1ccc(O)cc1)C(=O)N[C@@H](Cc1ccc(O)cc1)C(=O)OCCN`: 110%. Next, `COC(=O)[C@H](CCC(N)=O)NC(=O)[C@H](Cc1ccccc1)NC(=O)[C@H](CO)NC(=O)CCc1ccccc1` (Hydrocinnamoyl-Ser-Phe-Gln-OMe): 76%; `CCCCCCCCCCCCCCCC(=O)N[C@@H](Cc1ccc(O)cc1)C(=O)N[C@@H](Cc1ccc(O)cc1)C(=O)N[C@@H](Cc1ccc(O)cc1)C(=O)OCCCl`: 114%; `CCCCCCCCCCC(=O)N[C@@H](Cc1ccc(O)cc1)C(=O)N[C@@H](Cc1c[nH]cn1)C(=O)N[C@@H](Cc1c[nH]cn1)C(N)=O` (Undecanoyl-Tyr-His-His-NH2): 79%.

Take `CCCCCc1ccc(CCC(=O)N[C@H](Cc2ccc(O)cc2)C(=O)N[C@@H](Cc2ccccc2)C(=O)N[C@@H](Cc2ccc(O)cc2)C(=O)O)cc1`: the inhibition was 2%. Regarding `O=C(CCc1ccccc1)N[C@@H](CO)C(=O)N[C@@H](Cc1ccccc1)C(=O)N[C@@H](CO)C(=O)NC1CCCCC1`, the inhibition is 90%. Regarding `CCCCCCCCCC(=O)N[C@@H](Cc1c[nH]cn1)C(=O)N[C@@H](Cc1cnc[nH]1)C(=O)N[C@@H](Cc1ccc(O)cc1)C(=O)OCCN`, the inhibition came to 29%. The result for `O=C(/C=C/c1ccccc1)N[C@@H](Cc1ccccc1)C(=O)N[C@@H](Cc1ccccc1)C(=O)N[C@@H](Cc1ccc(O)cc1)C(=O)NC1CCCCC1` reads 71%; that for `CCCCCCCCCCC(=O)N[C@@H](Cc1ccc(O)cc1)C(=O)N[C@@H](Cc1c[nH]cn1)C(=O)N[C@@H](Cc1c[nH]cn1)C(=O)Nc1ccccc1N`, 87%. For the compound `CC#CCOC(=O)[C@H](Cc1ccccc1)NC(=O)[C@H](CC(C)C)NC(=O)[C@@H]1CCCN1C(=O)/C=C/c1ccccc1`, the inhibition was 107%. Consider `NC(=O)CC[C@H](NC(=O)[C@H](Cc1ccccc1)NC(=O)[C@H](CO)NC(=O)CCc1ccccc1)C(=O)O` (Hydrocinnamoyl-Ser-Phe-Gln-OH), for which the inhibition worked out at 102%.

Turning to `O=C(CNC(=O)c1csc(-c2ccc(C(F)(F)F)cc2)n1)N[C@@H](Cc1ccccc1)C(=O)N[C@@H](Cc1c[nH]cn1)C(=O)O`, the inhibition was 137%. As for `CCCCCCCCCCCCCCCC(=O)N[C@@H](Cc1ccc(O)cc1)C(=O)N[C@@H](Cc1ccc(O)cc1)C(=O)N[C@@H](Cc1ccc(O)cc1)C(=O)OC` (Palmitoyl-Tyr-Tyr-Tyr-OMe), the inhibition was 49%.

Source of the values: ChEMBL document CHEMBL1153722, “Design, synthesis, and characterization of peptide-based rab geranylgeranyl transferase inhibitors” (J Med Chem, 2009).
